Laboratory results: ChEMBL document CHEMBL4680084, “New β-Lactam Derivatives Modulate Cell Adhesion and Signaling Mediated by RGD-Binding and Leukocyte Integrins” (J Med Chem, 2016)
pEC50, pIC50: −log10 of the molar value. Numbered stars: 1 amine (or outer) side, 2 acyl side, 3 side chain; on linkers, the order of the positions; unused ones are H or OH. Square brackets hold non-standard residues; d marks the D form. Peptide text beside a SMILES is read from it. * marks the point of attachment. X1 = O=C(Cc1ccc(N[*:1])cc1)[*:2]; NH(2-Me-phenyl) = Cc1ccccc1N*; CO = O=C([*:1])[*:2]

Tests used:
K562 = assay: Toxicity in human K562 cells assessed as induction of cell necrosis and/or apoptosis incubated for 3 hrs by annexin V-PE and 7-AAD staining based by flow cytometry; details: k562, 3 h
Summary of the method: (§1)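 After 3 h incubation, cells resuspended in complete medium and stained with annexin V-PE/7-AAD reagent for 20 min at room temperature in the dark. Flow cytometry sorted cells into viable, early apoptotic and late apoptotic/necrotic populations.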

HT-29 = assay: Toxicity in human HT-29 cells assessed as induction of cell necrosis and/or apoptosis incubated for 3 hrs by annexin V-PE and 7-AAD staining based by flow cytometry; details: ht-29, 3 h; summary of the method: as §1
SK-MEL-24 = assay: Toxicity in human SK-MEL-24 cells assessed as induction of cell necrosis and/or apoptosis incubated for 3 hrs by annexin V-PE and 7-AAD staining based by flow cytometry; details: sk-mel-24, 3 h; summary of the method: as §1
MCF7 = assay: Toxicity in human MCF7 cells assessed as induction of cell necrosis and/or apoptosis incubated for 3 hrs by annexin V-PE and 7-AAD staining based by flow cytometry; details: mcf7, 3 h; summary of the method: as §1
HEL = assay: Toxicity in human HEL cells assessed as induction of cell necrosis and/or apoptosis incubated for 3 hrs by annexin V-PE and 7-AAD staining based by flow cytometry; summary of the method: as §1
Integrin alpha-4/beta-1 [1] = molecular target: T1, Integrin alpha-4/beta-1 (Homo sapiens, UniProt P05556+P13612); assay: Agonist activity at alpha4beta1 in human Jurkat E6.1 cells assessed as increase in cell adhesion to VCAM1 pre-incubated for 30 mins before VCAM1 and further incubated for 30 mins by […]; assay type: cell-based
Summary of the method: (§2)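 Jurkat E6.1 cells labelled with CellTracker green CMFDA (12.5 µM, 30 min, 37 °C), washed, then pre-incubated 30 min at 37 °C with compound or methanol. Plated at 500,000/well on VCAM-1 (α4β1) or ICAM-1 (αLβ2) coated wells (5 µg/mL) for 30 min at 37 °C. Cells lysed in 0.5% Triton X-100; fluorescence read Ex485/Em535. Quadruplicate, at least three repeats.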

Integrin alpha-V/beta-5 [2] = molecular target: T2, Integrin alpha-V/beta-5 (Homo sapiens, UniProt P06756+P18084); assay: Agonist activity at alphaVbeta5 in human MCF7 cells assessed as increase in cell adhesion to fibrinogen pre-incubated for 30 mins before fibrinogen and further incubated for 1 hr by nitrophenyl-N-acetyl-beta-D-glucosaminide substrate based chromogenic assay
Summary of the method: (§3)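 Compound or methanol vehicle pre-incubated with cells for 30 min at room temperature. Cells then plated on wells coated overnight at 4 °C with fibronectin 10 µg/mL (SK-MEL-24, K562, HT-29) or fibrinogen 10 µg/mL (MCF7, HEL). Seeding was 50,000 cells/well, or 100000 for HEL. Adhesion ran 1 h at room temperature. Wells washed with 1% BSA/PBS. Adherent cells read by hexosaminidase substrate, absorbance 405 nm. Quadruplicate, at least three repeats.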

Integrin alpha-V/beta-3 [3] = molecular target: T3, Integrin alpha-V/beta-3 (Homo sapiens, UniProt P05106+P06756); assay: Antagonist activity at alphaVbeta3 in human SK-MEL-24 cells assessed as reduction in cell adhesion to fibronectin pre-incubated for 30 mins before fibronectin and further incubated for 1 hr by nitrophenyl-N-acetyl-beta-D-glucosaminide substrate based chromogenic assay
Summary of the method: as §3, with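 “BSA/PBS.” for “BSA/PBS. Adherent cells read by hexosaminidase substrate, absorbance 405 nm.”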

[4] = molecular target: T4, Integrin alpha-L/beta-2 (LFA-1) (Homo sapiens, UniProt P05107+P20701); assay: Agonist activity at alphaLbeta2 in human Jurkat E6.1 cells assessed as increase in cell adhesion to ICAM1 pre-incubated for 30 mins before ICAM1 and further incubated for 30 mins by […]; assay type: cell-based; summary of the method: as §2
Integrin alpha-5/beta-1 [5] = molecular target: T5, Integrin alpha-5/beta-1 (Homo sapiens, UniProt P05556+P08648); assay: Antagonist activity at alpha5beta1 in human K562 cells assessed as reduction in cell adhesion to fibronectin pre-incubated for 30 mins before fibronectin and further incubated for 1 hr by nitrophenyl-N-acetyl-beta-D-glucosaminide substrate based chromogenic assay; summary of the method: as §3
[6] = molecular target: T6, Integrin alpha-IIb/beta-3 (Homo sapiens, UniProt P05106+P08514); assay: Agonist activity at alpha2bbeta3 in human HEL cells assessed as increase in cell adhesion to fibrinogen pre-incubated for 30 mins before fibrinogen and further incubated for 1 hr by nitrophenyl-N-acetyl-beta-D-glucosaminide substrate based chromogenic assay
Summary of the method: as §3, with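 “BSA/PBS.” for “BSA/PBS. Adherent cells read by hexosaminidase substrate, absorbance 405 nm.”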

Integrin alpha-V/beta-5 [7] = molecular target: T2, Integrin alpha-V/beta-5; assay: Antagonist activity at alphaVbeta5 in human MCF7 cells assessed as reduction in cell adhesion to fibrinogen pre-incubated for 30 mins before fibrinogen and further incubated for 1 hr by nitrophenyl-N-acetyl-beta-D-glucosaminide substrate based chromogenic assay
Summary of the method: as §3, with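 “BSA/PBS.” for “BSA/PBS. Adherent cells read by hexosaminidase substrate, absorbance 405 nm.”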

Integrin alpha-V/beta-6 [8] = molecular target: T7, Integrin alpha-V/beta-6 (Homo sapiens, UniProt P06756+P18564); assay: Antagonist activity at alphaVbeta6 in human HT-29 cells assessed as reduction in cell adhesion to fibronectin pre-incubated for 30 mins before fibronectin and further incubated for 1 hr by nitrophenyl-N-acetyl-beta-D-glucosaminide substrate based chromogenic assay
Summary of the method: as §3, with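 “BSA/PBS.” for “BSA/PBS. Adherent cells read by hexosaminidase substrate, absorbance 405 nm.”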

Integrin alpha-4/beta-1 [9] = molecular target: T1, Integrin alpha-4/beta-1; assay: Antagonist activity at alpha4beta1 in human Jurkat E6.1 cells assessed as reduction in cell adhesion to VCAM1 pre-incubated for 30 mins before VCAM1 and further incubated for 30 mins by […]; assay type: cell-based
[10] = molecular target: T4, Integrin alpha-L/beta-2 (LFA-1); assay: Antagonist activity at alphaLbeta2 in human Jurkat E6.1 cells assessed as reduction in cell adhesion to ICAM1 pre-incubated for 30 mins before ICAM1 and further incubated for 30 mins by […]; assay type: cell-based; summary of the method: as §2
[11] = molecular target: T6, Integrin alpha-IIb/beta-3; assay: Antagonist activity at alpha2bbeta3 in human HEL cells assessed as reduction in cell adhesion to fibrinogen pre-incubated for 30 mins before fibrinogen and further incubated for 1 hr by nitrophenyl-N-acetyl-beta-D-glucosaminide substrate based chromogenic assay
Summary of the method: as §3, with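 “BSA/PBS.” for “BSA/PBS. Adherent cells read by hexosaminidase substrate, absorbance 405 nm.”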

Integrin alpha-V/beta-3 [12] = molecular target: T3, Integrin alpha-V/beta-3; assay: Agonist activity at alphaVbeta3 in human SK-MEL-24 cells assessed as increase in cell adhesion to fibronectin pre-incubated for 30 mins before fibronectin and further incubated for 1 hr by nitrophenyl-N-acetyl-beta-D-glucosaminide substrate based chromogenic assay; summary of the method: as §3
Integrin alpha-V/beta-6 [13] = molecular target: T7, Integrin alpha-V/beta-6; assay: Agonist activity at alphaVbeta6 in human HT-29 cells assessed as increase in cell adhesion to fibronectin pre-incubated for 30 mins before fibronectin and further incubated for 1 hr by nitrophenyl-N-acetyl-beta-D-glucosaminide substrate based chromogenic assay; summary of the method: as §3
Integrin alpha-5/beta-1 [14] = molecular target: T5, Integrin alpha-5/beta-1; assay: Agonist activity at alpha5beta1 in human K562 cells assessed as increase in cell adhesion to fibronectin pre-incubated for 30 mins before fibronectin and further incubated for 1 hr by nitrophenyl-N-acetyl-beta-D-glucosaminide substrate based chromogenic assay; summary of the method: as §3
Integrin alpha-5/beta-1 [15] = molecular target: T5, Integrin alpha-5/beta-1; assay: Inhibition of fibronectin binding to alpha5beta1 isolated from human K562 cells incubated for 1 hr by […] competitive solid-phase binding assay; assay type: tissue-based
Summary of the method: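 Plates coated overnight at 4 °C in carbonate buffer pH 9.6 with fibronectin 0.5 µg/mL (αvβ3, αvβ6, α5β1), fibrinogen 10 µg/mL (αIIbβ3, αvβ5) or ICAM-1 (αLβ2). Blocked 1 h in buffer containing Ca/Mg/Mn 1 mM each and 1% BSA. Purified integrin (3–10 µg/mL) incubated with compound (10⁻⁴–10⁻¹⁰ M) 1 h at room temperature. Bound integrin detected with primary antibody then AlexaFluor488 secondary, Ex485/Em535. Duplicate, at least three repeats.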

[16] = molecular target: T6, Integrin alpha-IIb/beta-3; assay: Inhibition of fibrinogen binding to alpha2bbeta3 isolated from human HEL cells incubated for 1 hr by […] competitive solid-phase binding assay
Integrin alpha-V/beta-5 [17] = molecular target: T2, Integrin alpha-V/beta-5; assay: Inhibition of fibrinogen binding to alphaVbeta5 isolated form human mCf7 cells incubated for 1 hr by […] competitive solid-phase binding assay
Integrin alpha-V/beta-6 [18] = molecular target: T7, Integrin alpha-V/beta-6; assay: Inhibition of fibronectin binding to alphaVbeta6 isolated form human HT-29 cells incubated for 1 hr by […] competitive solid-phase binding assay; assay type: tissue-based
Integrin alpha-4/beta-1 [19] = molecular target: T1, Integrin alpha-4/beta-1; assay: Inhibition of fibronectin binding to […] isolated from human Jurkat E6.1 cells incubated for 1 hr by scintillation-proximity assay based competitive solid-phase binding assay; assay type: tissue-based
Integrin alpha-V/beta-3 [20] = molecular target: T3, Integrin alpha-V/beta-3; assay: Inhibition of fibronectin binding to human recombinant alphaVbeta3 expressed in HEK293 cells incubated for 1 hr by […] competitive solid-phase binding assay; assay type: cell-based

Molecule	pIC50 (Integrin alpha-V/beta-3 [3])	pIC50 (Integrin alpha-5/beta-1 [5])	pEC50 [6]	pIC50 (Integrin alpha-V/beta-5 [7])	pIC50 (Integrin alpha-V/beta-6 [8])	pIC50 [10]	pIC50 [11]	pEC50 (Integrin alpha-V/beta-6 [13])	Activity (K562)	Activity (HT-29)	Activity (SK-MEL-24)	Activity (MCF7)	Activity (HEL)	pEC50 (Integrin alpha-4/beta-1 [1])	pEC50 (Integrin alpha-V/beta-5 [2])	pEC50 [4]	pIC50 (Integrin alpha-4/beta-1 [9])	pEC50 (Integrin alpha-V/beta-3 [12])	further results
CC(C)[C@@H]1NC(=O)[C@@H](Cc2ccccc2)NC(=O)[C@H](CC(=O)O)NC(=O)CNC(=O)[C@H](CCCN=C(N)N)NC1=O [CYCLORGDFV]	–	–	–	–	–	–	–	–	Non-Toxic	Non-Toxic	Non-Toxic	Non-Toxic	Non-Toxic	–	–	–	–	–	–
CCCCS(=O)(=O)N[C@@H](Cc1ccc(OCCCCC2CCNCC2)cc1)C(=O)O [TIROFIBAN]	–	–	–	–	–	–	–	–	Non-Toxic	Non-Toxic	Non-Toxic	Non-Toxic	Non-Toxic	–	–	–	–	–	–
Ac-DRLDS-OH	–	< 5.30	< 5.30	5.64	< 5.30	–	< 5.30	< 5.30	Non-Toxic	Non-Toxic	Non-Toxic	Non-Toxic	Non-Toxic	–	–	–	–	–	pEC50 (Integrin alpha-5/beta-1 [14]): < 5.30
NCc1ccc(NC(=O)N2C(=O)C[C@H]2C(=O)O)cc1.O=C(O)C(F)(F)F	< 5.30	–	< 5.30	< 5.30	< 5.30	< 5.30	< 5.30	< 5.30	Non-Toxic	Non-Toxic	Non-Toxic	Non-Toxic	Non-Toxic	< 5.30	< 5.30	< 5.30	< 5.30	< 5.30	–
Nc1ccc(CNC(=O)N2C(=O)CC2CC(=O)NCCC(=O)O)cc1.O=C(O)C(F)(F)F (stereo not drawn)	< 5.30	5.98	< 5.30	< 5.30	< 5.30	< 5.30	< 5.30	< 5.30	Non-Toxic	Non-Toxic	Non-Toxic	Non-Toxic	Non-Toxic	< 5.30	< 5.30	< 5.30	< 5.30	< 5.30	–

More lines, main results first:

pIC50 (Integrin alpha-V/beta-3 [3])	pIC50 (Integrin alpha-5/beta-1 [5])	pEC50 [6]	pIC50 (Integrin alpha-V/beta-5 [7])	pIC50 (Integrin alpha-V/beta-6 [8])	pIC50 [10]	pIC50 [11]	pEC50 (Integrin alpha-V/beta-6 [13])	Molecule	Activity (K562)	Activity (HT-29)	Activity (SK-MEL-24)	Activity (MCF7)	Activity (HEL)	pEC50 (Integrin alpha-4/beta-1 [1])	pEC50 (Integrin alpha-V/beta-5 [2])	pEC50 [4]	pIC50 (Integrin alpha-4/beta-1 [9])	pEC50 (Integrin alpha-V/beta-3 [12])	further results
< 5.30	6.38	< 5.30	< 5.30	< 5.30	< 5.30	< 5.30	< 5.30	O=C(O)CC1CC(=O)N1C(=O)NCc1ccccc1 (stereo not drawn)	Non-Toxic	Non-Toxic	Non-Toxic	Non-Toxic	Non-Toxic	< 5.30	< 5.30	< 5.30	< 5.30	< 5.30	–
–	–	–	–	–	9.08	–	–	Cc1ccccc1NC(=O)Nc1ccc(CC(=O)N[C@@H](CC(C)C)C(=O)N[C@@H](CC(=O)O)C(=O)N[C@H](C(=O)N2CCC[C@H]2C(=O)O)C(C)C)cc1 ({NH(2-Me-phenyl)-CO}-[X1]LDVP-OH)	Non-Toxic	Non-Toxic	Non-Toxic	Non-Toxic	Non-Toxic	–	–	–	–	–	–
6.03	9.21	< 5.30	7.47	< 5.30	–	< 5.30	< 5.30	H-GRGDTP-OH	Non-Toxic	Non-Toxic	Non-Toxic	Non-Toxic	Non-Toxic	–	–	–	–	–	–
7.39	–	6.51	–	< 5.30	5.79	–	< 5.30	O=C(O)CC1CC(=O)N1 (stereo not drawn)	Non-Toxic	Non-Toxic	Non-Toxic	Non-Toxic	Non-Toxic	< 5.30	6.42	–	< 5.30	–	pIC50 (Integrin alpha-5/beta-1 [15]): < 6.00; pIC50 [16]: 6.58; pEC50 (Integrin alpha-5/beta-1 [14]): 5.99; pIC50 (Integrin alpha-V/beta-5 [17]): 8.62; pIC50 (Integrin alpha-V/beta-6 [18]): < 6.00; pIC50 (Integrin alpha-4/beta-1 [19]): < 6.00; pIC50 (Integrin alpha-V/beta-3 [20]): 8.72
